From ChEMBL document CHEMBL1138325, “Design, synthesis, in vitro, and in vivo characterization of phenylpiperazines and pyridinylpiperazines as potent and selective antagonists of the melanocortin-4 receptor” (J Med Chem, 2007)

What was measured:
Melanocortin receptor 5 = Melanocortin receptor 5 (Homo sapiens, UniProt P33032); assay: Displacement of [125I]NDPMSH from human MC5R expressed in HEK293 cells; assay type: cell-based
Melanocortin receptor 4 [1] = biological target: T1, Melanocortin receptor 4 (Homo sapiens, UniProt P32245); assay: Antagonist activity at human MC4R expressed in HEK293 cells assessed as inhibition of alpha-MSH-stimulated cAMP production; assay type: functional, cell-based
T1 sequence (P32245 whole entry): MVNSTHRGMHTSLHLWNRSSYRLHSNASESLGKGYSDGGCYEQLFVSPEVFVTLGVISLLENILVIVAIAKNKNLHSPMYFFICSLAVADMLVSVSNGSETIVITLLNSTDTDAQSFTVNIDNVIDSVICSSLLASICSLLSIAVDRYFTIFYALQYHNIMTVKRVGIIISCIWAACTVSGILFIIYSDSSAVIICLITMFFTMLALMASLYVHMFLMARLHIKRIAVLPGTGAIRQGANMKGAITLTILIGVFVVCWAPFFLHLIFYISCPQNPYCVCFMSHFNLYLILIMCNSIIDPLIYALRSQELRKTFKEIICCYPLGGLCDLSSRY

[2] = AUC in Sprague-Dawley rat at 10 mg/kg, po; assay type: ADME, organism-based; design: dose 10 mg/kg, route oral; conditions: plasma
[3] = Tmax in Sprague-Dawley rat at 2.5 mg/kg, iv and 10 mg/kg, po; assay type: ADME, organism-based; conditions: in vivo
Summary of the method: (§1)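 Sprague–Dawley rats, three animals per route; i.v. given at 2.5 mg/kg and oral at 10 mg/kg; plasma PK parameters calculated from these dosings.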

[4] = Cmax in Sprague-Dawley rat at 10 mg/kg, po; assay type: ADME, organism-based; design: dose 10 mg/kg, route oral; conditions: in vivo
Melanocortin receptor 4 [5] = biological target: T1, Melanocortin receptor 4; assay: Displacement of [125I]NDPMSH from human MC4R expressed in HEK293 cells; assay type: cell-based
[6] = Clearance in Sprague-Dawley rat at 2.5 mg/kg, iv and 10 mg/kg, po; assay type: ADME, organism-based; conditions: in vivo
Summary of the method: (§2)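 Sprague–Dawley rats, three animals, dosed i.v. at 2.5 mg/kg and orally at 10 mg/kg. CL and t1/2 were derived from the plasma profile.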

[7] = Half life in Sprague-Dawley rat at 2.5 mg/kg, iv and 10 mg/kg, po; assay type: ADME, organism-based; conditions: in vivo; summary of the method: as §2
[8] = Volume of distribution in Sprague-Dawley rat at 2.5 mg/kg, iv and 10 mg/kg, po; assay type: ADME, organism-based; conditions: in vivo; summary of the method: as §1
[9] = Drug level in Sprague-Dawley rat brain at 10 mg/kg, po after 4 hrs; assay type: ADME, organism-based; design: dose 10 mg/kg, route oral; conditions: read-out: Drug uptake
[10] = Oral bioavailability in Sprague-Dawley rat at 10 mg/kg, po; assay type: ADME, organism-based; conditions: in vivo
Summary of the method: (§3)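 Sprague–Dawley rats, three animals per route; i.v. dose 5 mg/kg and oral 10 mg/kg. Brain concentrations and brain/plasma ratios taken from the oral dosing at 1 and 4 h post-dose.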

Melanocortin receptor 3 = Melanocortin receptor 3 (Homo sapiens, UniProt P41968); assay: Displacement of [125I]NDPMSH from human MC3R expressed in HEK293 cells; assay type: cell-based
Chain of Melanocortin receptor 3 (P41968 whole entry): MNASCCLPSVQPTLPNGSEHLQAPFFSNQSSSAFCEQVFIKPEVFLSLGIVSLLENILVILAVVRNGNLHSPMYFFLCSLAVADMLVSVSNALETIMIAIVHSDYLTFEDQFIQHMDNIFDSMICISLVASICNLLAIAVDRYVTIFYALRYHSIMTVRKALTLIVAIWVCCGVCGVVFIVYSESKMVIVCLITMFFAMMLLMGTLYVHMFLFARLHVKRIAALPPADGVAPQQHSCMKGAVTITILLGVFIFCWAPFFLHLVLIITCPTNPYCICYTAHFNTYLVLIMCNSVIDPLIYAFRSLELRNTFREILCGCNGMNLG

[11] = Ratio of drug level in brain to plasma in Sprague-Dawley rat at 10 mg/kg, po after 4 hrs; assay type: ADME, organism-based; design: dose 10 mg/kg, route oral; conditions: brain and plasma, read-out: BPR; summary of the method: as §3
[12] = Distribution coefficient, log D by shake flask method; assay type: physicochemical; conditions: octanol/water
Summary of the method: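 LogD measured by the shake-flask method; described elsewhere in the paper as lipophilicity at pH 7.4.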

[13] = Ratio of drug level in brain to plasma in Sprague-Dawley rat at 10 mg/kg, po after 1 hr; assay type: ADME, organism-based; design: dose 10 mg/kg, route oral; conditions: brain and plasma, read-out: BPR; summary of the method: as §3
[14] = biological target: T2, Melanocyte-stimulating hormone receptor (Homo sapiens, UniProt Q01726); assay: Displacement of [125I]NDPMSH from human MC1R expressed in HEK293 cells; assay type: cell-based
Target sequence in this assay (Q01726 whole entry): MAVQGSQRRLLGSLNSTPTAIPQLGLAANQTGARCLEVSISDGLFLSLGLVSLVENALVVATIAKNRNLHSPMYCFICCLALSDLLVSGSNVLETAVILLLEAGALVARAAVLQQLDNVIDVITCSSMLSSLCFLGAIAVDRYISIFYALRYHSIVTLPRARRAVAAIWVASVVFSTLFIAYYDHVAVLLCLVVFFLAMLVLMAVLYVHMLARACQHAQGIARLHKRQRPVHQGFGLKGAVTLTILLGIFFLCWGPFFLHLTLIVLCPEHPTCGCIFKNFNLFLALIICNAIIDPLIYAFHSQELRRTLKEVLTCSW

[15] = Drug level in Sprague-Dawley rat brain at 10 mg/kg, po after 1 hr; assay type: ADME, organism-based; design: dose 10 mg/kg, route oral; conditions: read-out: Drug uptake
[16] = Apparent permeability from apical to basolateral side of Caco-2 cells; assay type: ADME, cell-based; conditions: human
Summary of the method: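 Caco-2 monolayer permeability, with Papp measured in the apical-to-basolateral direction.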

[17] = AUC in CD1 mouse at 10 mg/kg, po; assay type: ADME, organism-based; design: dose 10 mg/kg, route oral; conditions: plasma
Summary of the method: (§4)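 CD-1 mice, three animals, dosed i.v. at 5 mg/kg and by oral gavage at 10 mg/kg. Plasma CL, Vd, t1/2, Cmax, Tmax, oral AUC and F% were derived. Brain concentrations and brain/plasma ratios at 1 and 4 h were taken from the i.v. dosing.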

[18] = Cmax in CD1 mouse at 10 mg/kg, po after 6 hrs; assay type: ADME, organism-based; design: dose 10 mg/kg, route oral; conditions: in vivo; summary of the method: as §4
[19] = Ratio of drug level in brain to plasma in CD1 mouse at 5 mg/kg, iv after 4 hrs; assay type: ADME, organism-based; design: dose 5 mg/kg, route intravenous; conditions: brain and plasma, read-out: BPR
[20] = biological target: Growth hormone secretagogue receptor type 1 (Homo sapiens, UniProt Q92847); assay: Agonist activity at GHSR; assay type: functional
Chain of Growth hormone secretagogue receptor type 1 (Q92847 whole entry): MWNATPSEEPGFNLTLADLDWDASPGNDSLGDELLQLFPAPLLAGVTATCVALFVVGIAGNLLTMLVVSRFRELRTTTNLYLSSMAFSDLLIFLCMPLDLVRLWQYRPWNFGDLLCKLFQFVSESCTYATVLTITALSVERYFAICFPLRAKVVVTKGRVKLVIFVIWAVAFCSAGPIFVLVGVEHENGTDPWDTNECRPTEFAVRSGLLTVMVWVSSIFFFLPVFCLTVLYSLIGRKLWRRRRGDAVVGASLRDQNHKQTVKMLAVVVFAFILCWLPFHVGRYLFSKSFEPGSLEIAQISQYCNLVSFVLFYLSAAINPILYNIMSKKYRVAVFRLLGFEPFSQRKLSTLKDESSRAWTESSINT

[21] = Volume of distribution in CD1 mouse at 5 mg/kg, iv; assay type: ADME, organism-based; design: dose 5 mg/kg, route intravenous; conditions: in vivo
Summary of the method: (§5)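 CD-1 mice, three animals per route; single i.v. dose at 5 mg/kg and oral gavage at 10 mg/kg. Plasma PK parameters derived; brain concentrations and brain/plasma ratios taken from the i.v. dosing at 1 and 4 h.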

[22] = Drug level in CD1 mouse brain at 5 mg/kg, iv after 4 hrs; assay type: ADME, organism-based; design: dose 5 mg/kg, route intravenous; conditions: read-out: Drug uptake; summary of the method: as §4
[23] = Bioavailability in CD1 mouse at 10 mg/kg, po; assay type: ADME, organism-based; conditions: in vivo; summary of the method: as §4
[24] = Clearance in CD1 mouse at 5 mg/kg, iv; assay type: ADME, organism-based; design: dose 5 mg/kg, route intravenous; conditions: in vivo; summary of the method: as §4
[25] = Half life in CD1 mouse at 5 mg/kg, iv; assay type: ADME, organism-based; design: dose 5 mg/kg, route intravenous; conditions: in vivo; summary of the method: as §4
[26] = Drug level in CD1 mouse brain at 5 mg/kg, iv after 1 hr; assay type: ADME, organism-based; design: dose 5 mg/kg, route intravenous; conditions: read-out: Drug uptake; summary of the method: as §4
[27] = Tmax in CD1 mouse at 10 mg/kg, po; assay type: ADME, organism-based; design: dose 10 mg/kg, route oral; conditions: in vivo; summary of the method: as §5
[28] = Ratio of drug level in brain to plasma in CD1 mouse at 5 mg/kg, iv after 1 hr; assay type: ADME, organism-based; design: dose 5 mg/kg, route intravenous; conditions: brain and plasma, read-out: BPR
[29] = Tmax in Sprague-Dawley rat at 5 mg/kg, iv and 10 mg/kg, po; assay type: ADME, organism-based; conditions: in vivo; summary of the method: as §3
[30] = Clearance in Sprague-Dawley rat at 5 mg/kg, iv and 10 mg/kg, po; assay type: ADME, organism-based; conditions: in vivo
[31] = Volume of distribution in Sprague-Dawley rat at 5 mg/kg, iv and 10 mg/kg, po; assay type: ADME, organism-based; conditions: in vivo; summary of the method: as §3
[32] = Half life in Sprague-Dawley rat at 5 mg/kg, iv and 10 mg/kg, po; assay type: ADME, organism-based; conditions: in vivo
[33] = biological target: T2, Melanocyte-stimulating hormone receptor; assay: Displacement of [125I]NDPMSH from human MC1R expressed in HEK293 cells at 10 uM; assay type: cell-based
Target sequence in this assay (Q01726 whole entry, looked up): as the sequence (Q01726 whole entry) above

Chain of Melanocortin receptor 5 (P33032 whole entry): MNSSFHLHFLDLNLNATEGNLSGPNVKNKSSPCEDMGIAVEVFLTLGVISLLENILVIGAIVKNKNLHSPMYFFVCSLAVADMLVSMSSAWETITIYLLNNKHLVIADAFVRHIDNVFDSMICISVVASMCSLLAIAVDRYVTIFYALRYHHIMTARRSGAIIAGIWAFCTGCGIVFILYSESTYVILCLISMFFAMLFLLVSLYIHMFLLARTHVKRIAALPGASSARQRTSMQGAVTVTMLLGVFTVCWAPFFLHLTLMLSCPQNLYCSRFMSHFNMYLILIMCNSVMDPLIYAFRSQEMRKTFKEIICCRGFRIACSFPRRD

SMILES: Cc1ccc([C@@H](CC(C)C)NC(=O)CCN(C)C)c(N2CCN(C(=O)[C@H](C)Cc3ccc(Cl)cc3Cl)CC2)n1
- Ki (Melanocortin receptor 5): 1200 nM
- IC50 (Melanocortin receptor 4 [1]): 49 nM
- AUC [2]: 517 ng·h/mL
- Tmax [3]: 2 h
- Cmax [4]: 60 ng/mL
- Ki (Melanocortin receptor 4 [5]): 2.5 nM
- clearance [6]: 64.9 mL/min/kg
- half-life [7]: 3.3 h
- Vd [8]: 18.6 L/kg
- concentration at 4 h [9]: 29 ng/g
- bioavailability [10]: 19.6%
- Ki (Melanocortin receptor 3): 3300 nM
- Kp at 4 h [11]: 0.2
- logD [12]: 3.3
- Kp at 1 h [13]: 0.2
- Ki [14]: 6400 nM
- concentration at 1 h [15]: 15 ng/g

SMILES: Cc1ccc(N2CCN(C(=O)[C@H](C)Cc3ccc(Cl)cc3)CC2)c([C@@H](N)CC(C)C)c1
- IC50 (Melanocortin receptor 4 [1]): 570 nM
- Papp A→B [16]: 1.8 ×10⁻⁶ cm/s
- AUC [17]: 1760 ng·h/mL

SMILES: CC(C)C[C@@H](N)c1cccnc1N1CCN(C(=O)CCc2ccc(Cl)cc2Cl)CC1
- Ki (Melanocortin receptor 4 [5]): 260 nM

SMILES: CC(C)C[C@H](NCCN)c1cccc(F)c1N1CCN(C(=O)[C@@H](Cc2ccc(Cl)cc2Cl)N2CCCC2=O)CC1
- Cmax [18]: 552 ng/mL
- Kp at 4 h [19]: 0.23
- Papp A→B [16]: 2 ×10⁻⁶ cm/s
- Intrinsic activity [20]: 107%

SMILES: CC(C)C[C@@H](N)c1cccnc1N1CCN(C(=O)C(C)Cc2ccc(Cl)cc2Cl)CC1 (stereo not given in full)
- Ki (Melanocortin receptor 4 [5]): 36 nM

SMILES: CC(C)C[C@@H](NC(=O)CN)c1cccnc1N1CCN(C(=O)[C@H](C)Cc2ccc(Cl)cc2Cl)CC1
- Vd [21]: 16.8 L/kg
- concentration at 4 h [22]: 14 ng/g
- bioavailability [23]: 12.6%
- clearance [24]: 37.4 mL/min/kg
- half-life [25]: 5.2 h
- concentration at 1 h [26]: 35 ng/g
- Ki (Melanocortin receptor 4 [5]): 6 nM
- Cmax [18]: 288 ng/mL
- Kp at 4 h [19]: 0.15
- Tmax [27]: 0.5 h
- Kp at 1 h [28]: 0.07
- AUC [17]: 551 ng·h/mL

SMILES: Cc1ccc([C@H](N)CC(C)C)c(N2CCN(C(=O)[C@H](C)Cc3ccc(Cl)cc3Cl)CC2)n1
- Ki (Melanocortin receptor 4 [5]): 44 nM

SMILES: CC(C)C[C@H](N)c1cc(C(F)(F)F)ccc1N1CCN(C(=O)CCc2ccc(Cl)cc2Cl)CC1
- Ki (Melanocortin receptor 4 [5]): 75 nM

SMILES: Cc1ccc(N2CCN(C(=O)[C@H](C)Cc3ccc(Cl)cc3)CC2)c([C@H](CC(C)C)NC(=O)CCN(C)C)c1
- Ki (Melanocortin receptor 5): 710 nM
- IC50 (Melanocortin receptor 4 [1]): 160 nM
- Tmax [29]: 5.3 h
- clearance [30]: 15 mL/min/kg
- AUC [2]: 2360 ng·h/mL
- Cmax [4]: 196 ng/mL
- Vd [31]: 4.1 L/kg
- Ki (Melanocortin receptor 4 [5]): 3.7 nM
- concentration at 4 h [9]: 36 ng/g
- half-life [32]: 3.1 h
- bioavailability [10]: 19%
- Activity [33]: 34%
- Ki (Melanocortin receptor 3): 2800 nM
- Kp at 4 h [11]: 0.3
- logD [12]: 2.4
- Kp at 1 h [13]: 0.2
- concentration at 1 h [15]: 12 ng/g

SMILES: COc1cc(Cl)ccc1CC(C)C(=O)N1CCN(c2ccc(C(F)(F)F)cc2[C@@H](N)CC(C)C)CC1 (stereo not given in full)
- AUC [17]: 249 ng·h/mL
- logD [12]: 4.5

SMILES: CC(C)C[C@H](N)c1cccnc1N1CCN(C(=O)CCc2ccc(Cl)cc2Cl)CC1
- Ki (Melanocortin receptor 4 [5]): 890 nM

SMILES: CC(C)C[C@H](NC(=O)CN)c1cc(C(F)(F)F)ccc1N1CCN(C(=O)CCc2ccc(Cl)cc2Cl)CC1
- Activity [33]: 18%
- AUC [17]: 687 ng·h/mL

SMILES: Cc1ccc(N2CCN(C(=O)[C@@H](Cc3ccc(Cl)cc3Cl)N3CCCC3=O)CC2)c([C@H](CC(C)C)NC(=O)CCN(C)C)c1
- Tmax [29]: 4 h
- clearance [30]: 38.7 mL/min/kg
- AUC [2]: 393 ng·h/mL
- Cmax [4]: 40 ng/mL
- Vd [31]: 8.8 L/kg
- concentration at 4 h [9]: 15 ng/g
- half-life [32]: 2.6 h
- bioavailability [10]: 8.7%
- Kp at 4 h [11]: 0.3
- logD [12]: 3.9
- Kp at 1 h [13]: 0.2
- concentration at 1 h [15]: 1.5 ng/g

SMILES: CC(C)C[C@H](NC(=O)CN)c1cccnc1N1CCN(C(=O)[C@H](C)Cc2ccc(Cl)cc2Cl)CC1
- Ki (Melanocortin receptor 4 [5]): 39 nM
